Measured values reported in the EternaBench riboswitch data.

System: MS2 coat protein
Experiment: apparent Kd, MS2 coat protein; higher = weaker binding; RNA-MaP array; FMN 200 µM where present
In short: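 Green signal from SNAP-549-labelled MS2 coat protein was normalised to red-channel RNA signal and to the median Fmax of control clusters. The protein was titrated from 0.7 or 1.5 nM, doubling to 3 µM, without and then with constant ligand, over designs transcribed by stalled E. coli RNA polymerase on Illumina sequencing-chip clusters, in 100 mM Tris-HCl pH 7.5, 80 mM KCl, 4 mM MgCl2, BSA, DTT, yeast tRNA and Tween-20. The apparent Kd is the median of filtered per-cluster binding-curve fits.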

[1] = designed as: OFF switch for flavin mononucleotide, no ligand
[2] = ligand present: flavin mononucleotide, designed as: OFF switch for flavin mononucleotide
[3] = designed as: ON switch for flavin mononucleotide, no ligand
[4] = ligand present: flavin mononucleotide, designed as: ON switch for flavin mononucleotide

| Sequence | apparent Kd [1] [nM] | apparent Kd [2] [nM] | apparent Kd [3] [nM] | apparent Kd [4] [nM] |
| --- | --- | --- | --- | --- |
| GAAAAGGUAGGAUAUACGAAAAAAAAGGGUAGAAAAAAAGCACAUGAGGAUCACCCAUGUAGAAGGACCAAAAG | 36.7 | 132 | – | – |
| UGUGUCUGUAGAGGAUAUCCGGGCGUUCUGCUAGGAGAAGGCUGCAACACAUGAGGAUCACCCAUGUAGGUUGUGUCUCUCUAC | 4.82 | 9.87 | – | – |
| UUAUGAGAGCAGGAUAUCUUAUUUUUUUUUUAAAGAGAAGGGCUCACAUGAGGAUCACCCAUGUGGUCCUAGAU | 42.8 | 75.6 | – | – |
| GUACUGACAGGAUAUACAUGAGGAUCACCCAUGUCCUUAUGCUGACAAAAGUCAGCGAGUAGAAGGGUCUGUAC | 101 | 603 | – | – |
| AAGAGAAAAGCAGGAUAUCUAUAGGCUCCUUAACAUGAGGAUCACCCAUGUAGAGAAGGGCUAAGACCGACUCUUCGGAGUUGA | 9.23 | 27.6 | – | – |
| UUAGAAUUGUUAGGAUAUUAAUUAUUUUUUAGUAUGAUCUACAUGAGGAUCACCCAUGUUAAAUAUAAGAAGGAACGUUUUAUU | 51.8 | 52 | – | – |
| ACAAAUUAGUGAGGAUAUGCUUAAUUUAUAACUGCAGAAGGCACAUACCUCAAGACAUGAGGAUCACCCAUGUGGAAUAUAGAU | 25.4 | 62.8 | – | – |
| CCGCUGUGAGGAUAUUAGUAGUAGUCAGAAUAGACUAUUACUGAGAAGGCACAUGAGGAUCACCCAUGUGGCGG | 22.4 | 31.7 | – | – |
| AGACAGUGAGGAUAUGCAGUCGGUGUCACCUGAUGAGAAGAACAUGAGGAUCACCCAUGUAGAAGGCACAGGAA | 39 | 229 | – | – |
| UUGGGUCGGGAGGAUAUUCGGGCCCAAGGGCUUGGAGAAGGCUCGACAUGAGGAUCACCCAUGUAAGUGUACUU | 26.4 | 73.3 | – | – |
| UUACCUCAUGAGAAGGACAUGAGGAUCACCCAUGUAGGAUAUCGUGGGACAGUGGAAUUGAAUCUUCGGAUUCAAUAACUCUAU | – | – | 327 | 26.1 |
| UUGGAUGUUGAGGAUAUGCUGGUGUUUAUUAUAGCAGAAGGCGAUACAUGAGGAUCACCCAUGUUCAUGGCUUU | 12.8 | 15.2 | – | – |
| AGUCGGCGAGGAUAUACAUGAGGAUCACCCAUGUGAUAGAGUGCACGCGUACGUGUACGUAGAAGGCGCUGACA | 11.9 | 37.7 | – | – |
| UUUUACCUAGGAUAUACAUUUUUUUUAUUAUUUUCAUUAUAACAUGAGGAUCACCCAUGUAGAAGGAGGAUUUU | 28.4 | 33.6 | – | – |
| GCGUGUCAUGUAGGAUAUGACACAGGAAACUGGUCAGAAGGACAUGAGGAUCACCCAUGUAAAAUGUUCAAGAAUAACACAUGC | 50.6 | 185 | – | – |
| UUUUCUUUUGUGAGGAUAUACUUGUUUUUUUUUUUGUAGAAGGCACAUGAGGAUCACCCAUGUUUUCUUUCCUG | 17 | 19.8 | – | – |
| GGUGUGGCAUGAGGAUAUGGUCAGCUUUGCUGACCAGAAGGCAUGUCAAUAGACAUGAGGAUCACCCAUGUAGUUAACACACCA | – | – | 557 | 42.4 |
| GGAAGGUGAGGAUAUACAAUGACGGAAACGUCAGGUGAGAGACAUGAGGAUCACCCAUGUAGAAGGCACGGAGA | 73.7 | 730 | – | – |
| AGUGCGUAUGUGAGGAUAUGCUGGUCCUUGGCUCGGCAGAAGGCACAUGAGGAUCACCCAUGUGGUGUCGUACC | 33 | 151 | – | – |
| UUGCCUCAGAACAUGAGGAUCACCCAUGUGCUGCGGGCAACGUAGGAUAUGAUGGUAUUAUACCGUCAGAAGGAUGAUGGUACU | – | – | 5.59 | 5.2 |
| CACCGUUACAGAGGAUAUGACACAUGAGGAUCACCCAUGUAAUAAAUGAGAAUUUCGAAUGUAACUCAGAAGGCUGGAAUCGGC | 30.5 | 52.8 | – | – |
| GAAGCACACAUUAACAUGAGGAUCACCCAUGUCAAAAGACAUGAGGAUAUGGAUCUGAAGAAGAUCCAGAAGGCAUUGUGCUAA | – | – | 388 | 25.6 |
| UGGUACUAGGGAGGAUAUGGGAAGAUACAUGAGGAUCACCCAUGUUUAAGACUGCCGAGAGGCAACUAGAAGGCCCUAGUACCU | – | – | 624 | 27.4 |
| GCGUUAGUAUCACAUGUAUUACAUGAGGAUCACCCAUGUUACUAGGAUAUGUAUUAGAAUUAUCAACAGAAGGAGUAAUAACGC | 12.6 | 20.3 | – | – |
| GGUACUCAAAGAGUACUUGGUCGAACAUGAGGAUCACCCAUGUAGGAUAUGCGAAGCAAGAAGUAGCAGAAGGGCGUGUGCAGC | 12.8 | 11.6 | – | – |
| AAUCCACAUGAGGAUCACCCAUGUCAGGAUAUCGCGCGCGCGUUUUCGGUCUUGCGCGCGAGAAGGGACGGCUG | 26.2 | 46 | – | – |
| GGACGACACAUCUACAUGAGGAUCACCCAUGUCAAAAGACAUGAGGAUAUGCUACCUAAUUGGUAGCAGAAGGCAUGGUCGUCC | – | – | 1370 | 67.2 |
| AAAUUUUGUCAAGGAUAUGUAUAAAAGAGUUGAAAACAUGAGGAUCACCCAUGUAUAUGGUGGGAACAGAAGGUGAAUAAGUAA | 190 | 182 | – | – |
